Data as given in ChEMBL document CHEMBL1156239, “Synthesis, anticonvulsant and antimicrobial activities of some new 2-acetylnaphthalene derivatives” (Bioorg Med Chem, 2010).
≈ marks a conversion by molar mass, not a printed value. Calls of active or inactive are those of the source. The calls are words filed in the database; no cut-off is given here.

Tests used:
Staphylococcus aureus = assay: Antibacterial activity against Staphylococcus aureus ATCC 25923 after 24 hrs by broth microdilution method; assay type: functional; details: ATCC 25923, 24 h
Method in brief: (§1)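 Broth microdilution in Mueller Hinton broth; compound stocks in DMSO, diluted into test medium. Plates incubated at 35 °C and read visually after 24 h. MIC taken as lowest concentration preventing visible growth. Ampicillin reference.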

Enterococcus faecalis = assay: Antibacterial activity against Enterococcus faecalis ATCC 29212 after 24 hrs by broth microdilution method; assay type: functional; details: ATCC 29212, 24 h; method in brief: as §1
Escherichia coli = assay: Antibacterial activity against Escherichia coli ATCC 25922 after 24 hrs by broth microdilution method; assay type: functional; details: ATCC 25922, 24 h; method in brief: as §1
Pseudomonas aeruginosa = assay: Antibacterial activity against Pseudomonas aeruginosa ATCC 27853 after 24 hrs by broth microdilution method; assay type: functional; details: ATCC 27853, 24 h; method in brief: as §1
Pichia kudriavzevii = assay: Antifungal activity against Candida krusei ATCC 6258 after 48 hrs by broth microdilution method; assay type: functional; details: ATCC 6258, 48 h
Candida parapsilosis = assay: Antifungal activity against Candida parapsilosis ATCC 22019 after 48 hrs by broth microdilution method; assay type: functional; details: Lodderomyces parapsilosis, ATCC 22019, 48 h
Mus musculus [1] = assay: Anticonvulsant activity in CF1 mouse assessed as inhibition of maximal electroshock-induced seizures at 30 mg/kg, ip after 0.5 hrs; assay type: functional, organism-based; design: dose 30 mg/kg
Method in brief: (§2)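 Male albino CF#1 mice (18–25.5 g), compound suspended in 0.5% methylcellulose, given ip 0.5 h or 4 h before test. Eyes treated with 0.5% tetracaine HCl in saline; corneal-type MES at 60 Hz, 50 mA for 0.2 s; protection scored as animals protected/tested.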

Mus musculus [2] = assay: Anticonvulsant activity in CF1 mouse assessed as inhibition of maximal electroshock-induced seizures at 100 mg/kg, ip after 0.5 hrs; assay type: functional, organism-based; design: dose 100 mg/kg; method in brief: as §2
Mus musculus [3] = assay: Anticonvulsant activity in CF1 mouse assessed as inhibition of maximal electroshock-induced seizures at 300 mg/kg, ip after 0.5 hrs; assay type: functional, organism-based; design: dose 300 mg/kg; method in brief: as §2
Mus musculus [4] = assay: Anticonvulsant activity in CF1 mouse assessed as inhibition of maximal electroshock-induced seizures at 30 mg/kg, ip after 4 hrs; assay type: functional, organism-based; design: dose 30 mg/kg; method in brief: as §2
Mus musculus [5] = assay: Anticonvulsant activity in CF1 mouse assessed as inhibition of maximal electroshock-induced seizures at 100 mg/kg, ip after 4 hrs; assay type: functional, organism-based; design: dose 100 mg/kg; method in brief: as §2
Mus musculus [6] = assay: Anticonvulsant activity in CF1 mouse assessed as inhibition of maximal electroshock-induced seizures at 300 mg/kg, ip after 4 hrs; assay type: functional, organism-based; design: dose 300 mg/kg; method in brief: as §2
Mus musculus [7] = assay: Neurotoxicity in CF1 mouse assessed as ability to grasp rotarod at 300 mg/kg, ip after 0.5 hrs by rotarod test; assay type: toxicity, organism-based; design: dose 300 mg/kg, route intraperitoneal; details: in vivo
Method in brief: (§3)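 Male albino CF#1 mice (18–25.5 g) dosed ip with compound suspended in 0.5% methylcellulose, 0.5 h or 4 h before testing; neurotoxicity assessed by rotarod, scored as number toxic/number tested.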

Mus musculus [8] = assay: Neurotoxicity in CF1 mouse assessed as muscle spasms at 300 mg/kg, ip after 0.5 hrs by rotarod test; assay type: toxicity, organism-based, Muscle tissue; design: dose 300 mg/kg, route intraperitoneal; details: in vivo
Mus musculus [9] = assay: Neurotoxicity in CF1 mouse assessed as clonic seizures at 300 mg/kg, ip after 0.5 hrs by rotarod test; assay type: toxicity, organism-based; design: dose 300 mg/kg, route intraperitoneal; details: in vivo
Mus musculus [10] = assay: Neurotoxicity in CF1 mouse at 30 mg/kg, ip after 4 hrs by rotarod test; assay type: toxicity, organism-based; design: dose 30 mg/kg, route intraperitoneal; details: in vivo; method in brief: as §3
Mus musculus [11] = assay: Neurotoxicity in CF1 mouse at 100 mg/kg, ip after 4 hrs by rotarod test; assay type: toxicity, organism-based; design: dose 100 mg/kg, route intraperitoneal; details: in vivo; method in brief: as §3
Rattus norvegicus [12] = assay: Anticonvulsant activity in Sprague-Dawley rat assessed as inhibition of maximal electroshock-induced seizures at 30 mg/kg, po after 0.5 hrs; assay type: functional, organism-based; design: dose 30 mg/kg
Method in brief: (§4)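 Male albino Sprague-Dawley rats (105–130 g) given a single oral 30 mg/kg dose suspended in 0.5% methylcellulose; MES (60 Hz, 150 mA, 0.2 s, tetracaine-anesthetized eyes) at 0.25, 0.5, 1, 2 and 4 h; 4 rats per time point; scored protected/tested.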

Rattus norvegicus [13] = assay: Anticonvulsant activity in Sprague-Dawley rat assessed as inhibition of maximal electroshock-induced seizures at 30 mg/kg, po after 1 hr; assay type: functional, organism-based; design: dose 30 mg/kg; method in brief: as §4
Rattus norvegicus [14] = assay: Anticonvulsant activity in Sprague-Dawley rat assessed as inhibition of maximal electroshock-induced seizures at 30 mg/kg, po after 4 hrs; assay type: functional, organism-based; design: dose 30 mg/kg; method in brief: as §4
Rattus norvegicus [15] = assay: Neurotoxicity in Sprague-Dawley rat at 30 mg/kg, po after 0.25 hrs by rotarod test; assay type: toxicity, organism-based; design: dose 30 mg/kg, route oral; details: in vivo
Rattus norvegicus [16] = assay: Neurotoxicity in Sprague-Dawley rat at 30 mg/kg, po after 0.5 hrs by rotarod test; assay type: toxicity, organism-based; design: dose 30 mg/kg, route oral; details: in vivo
Rattus norvegicus [17] = assay: Neurotoxicity in Sprague-Dawley rat at 30 mg/kg, po after 1 hr by rotarod test; assay type: toxicity, organism-based; design: dose 30 mg/kg, route oral; details: in vivo
Rattus norvegicus [18] = assay: Neurotoxicity in Sprague-Dawley rat at 30 mg/kg, po after 2 hrs by rotarod test; assay type: toxicity, organism-based; design: dose 30 mg/kg, route oral; details: in vivo
Rattus norvegicus [19] = assay: Neurotoxicity in Sprague-Dawley rat at 30 mg/kg, po after 4 hrs by rotarod test; assay type: toxicity, organism-based; design: dose 30 mg/kg, route oral; details: in vivo

O=C(OC(Cn1ccnc1)c1ccc2ccccc2c1)c1ccccc1 (stereo not given)
MIC (Staphylococcus aureus): 8 µg/mL (≈ 23.4 µM)
MIC (Enterococcus faecalis): 32 µg/mL (≈ 93.5 µM)
MIC (Escherichia coli): > 1020 µg/mL
MIC (Pseudomonas aeruginosa): > 1020 µg/mL
MIC (Pichia kudriavzevii): 512 µg/mL (≈ 1500 µM)
MIC (Candida parapsilosis): 1020 µg/mL (≈ 2990 µM)
inhibition (Mus musculus [1]): inactive
inhibition (Mus musculus [2]): Active
inhibition (Mus musculus [3]): Active
inhibition (Mus musculus [4]): inactive
inhibition (Mus musculus [5]): inactive
inhibition (Mus musculus [6]): inactive
Activity (Mus musculus [7]): Toxic
Activity (Mus musculus [8]): Toxic
Activity (Mus musculus [9]): Toxic
Activity (Mus musculus [10]): Non-toxic
Activity (Mus musculus [11]): Non-toxic
inhibition (Rattus norvegicus [12]): inactive
inhibition (Rattus norvegicus [13]): inactive
inhibition (Rattus norvegicus [14]): inactive
Activity (Rattus norvegicus [15]): Non-toxic
Activity (Rattus norvegicus [16]): Non-toxic
Activity (Rattus norvegicus [17]): Non-toxic
Activity (Rattus norvegicus [18]): Non-toxic
Activity (Rattus norvegicus [19]): Non-toxic
